# Measured values pooled from the literature.
# Each line is one published result; the experiments were not run side by side.
# Target: Dual specificity protein kinase CLK2 (CLK2, Homo sapiens, UniProt P49760)
SMILES,observed,action,method,tested at,quantity,result
C#Cc1cccc(Nc2ncnc3cc(OCCOC)c(OCCOC)cc23)c1,cell-free assay,,,0.5 µM,remaining signal,93.4%
CC1(C)NC(=O)c2[nH]c3c(Cl)c(Cl)ccc3c2C1C#N (stereo not drawn),thermal stability,,DSF,10 µM,ΔTm,2.7 °C
CC(C)CC(=O)N1CCc2nc(-c3ccc(Br)cc3)nc(N(C)Cc3ccccc3)c2C1,cell-free assay,,competition with immobilised ligand,0.1 µM,remaining binding,100%
CS(=O)(=O)CCNCc1ccc(-c2ccc3ncnc(Nc4ccc(OCc5cccc(F)c5)c(Cl)c4)c3c2)o1,cell-free assay,,,0.5 µM,remaining signal,95.1%
CCN1CCC2(CC1)NC(=O)c1c(c3ccc(Cl)c(Cl)c3n1C)C2C#N (racemic),thermal stability,,DSF,10 µM,ΔTm,1.4 °C
Cc1cc(NC(=O)c2cccc3cc(-c4cccc5[nH]nc(N)c45)ccc23)ccc1F,enzyme activity,inhibitor,,0.1 µM,activity vs control,95%
CCCOc1ccc([C@@H]2[C@@H](C(=O)O)[C@H](c3ccc4c(c3)OCO4)CN2CC(=O)Nc2c(CC)cccc2CC)cc1,cell-free assay,,competition with immobilised ligand,1 µM,remaining binding,100%
FC(F)(F)Oc1cccc(-c2cnc3ccc(-c4ccncc4)nn23)c1,enzyme activity,inhibitor,radiometric,5 µM,activity vs control,0.623%
CC(C1CC1)n1cnc2c(NCc3cccc(C(F)(F)F)c3)nc(NCCN(C)C)nc21 (stereo not drawn),enzyme activity,inhibitor,,5 µM,inhibition,> 50%
Cc1ccc(C(=O)Nc2ccc(CN3CCN(C)CC3)c(C(F)(F)F)c2)cc1C#Cc1cnc2cccnn12,enzyme activity,inhibitor,,23.5 nM,remaining activity,94%
FC(F)c1nc2ccccc2n1-c1nc(N2CCOCC2)nc(N2CCOCC2)n1,enzyme activity,inhibitor,,10 µM,remaining activity,85%
CC(=O)Nc1c(C(C)=O)c(=O)n(C)c2nc(-c3ccc(Cl)cc3Cl)c(-c3ccc(Cl)cc3)cc12,cell-free assay,,competition with immobilised ligand,1 µM,remaining binding,100%
Cn1c(=O)n(-c2ccc(C(C)(C)C#N)cc2)c2c3cc(-c4cnc5ccccc5c4)ccc3ncc21,enzyme activity,inhibitor,,10 µM,remaining activity,53%
CS(=O)(=O)NCC[C@H](NC(=O)c1cncc2c1cnn2-c1ccc(F)cc1)c1ccnc(S(C)(=O)=O)c1,cell-free assay,,competition with immobilised ligand,1 µM,remaining binding,100%
CCCOc1ccc(OC)c(F)c1C(=O)c1ccc(C(=O)N[C@@H]2CNC[C@H]2NC(=O)c2ccc3[nH]ncc3c2)cc1,enzyme activity,inhibitor,,10 µM,remaining activity,36%
Cn1c2c(c3ccc(Cl)c(Cl)c31)C(C#N)C1(CCN(C(=O)OC(C)(C)C)CC1)NC2=O (racemic),thermal stability,,DSF,10 µM,ΔTm,-0.3 °C
COc1ccc2cc(OCC3(C(=O)O)CN(C(=O)c4ccc(F)cc4)C3)ccc2c1,cell-free assay,,competition with immobilised ligand,1 µM,remaining binding,100%
Clc1ccc(Nc2nnc(Cc3ccncc3)c3ccccc23)cc1,cell-free assay,,,0.5 µM,remaining signal,87.6%
COc1cccc(CNC(=O)c2nc3scc(COCc4ccc(C(=O)O)cc4)c3c(=O)[nH]2)c1,cell-free assay,,competition with immobilised ligand,1 µM,remaining binding,92.4%
COc1cc2ncnc(Nc3ccc(Oc4ccccc4)c(C)c3C)c2cc1OC,enzyme activity,inhibitor,,1 µM,inhibition,3%
O=C(Nc1cnn(-c2csc(C(=O)NC3COC3)c2)c1)Nc1c(F)cccc1Cl,enzyme activity,inhibitor,,5 µM,remaining activity,109%
CN1CCC2(CC1)NC(=O)c1c(c3ccc(Cl)c(Cl)c3n1C)C2C#N (racemic),thermal stability,,DSF,10 µM,ΔTm,1.9 °C
CCCCNc1ncc2c(-c3ccc(F)cc3)nn(C[C@H]3CC[C@H](N)CC3)c2n1,target engagement in cells,inhibitor,chemoproteomics,20 mM,inhibition,46.4%
Cn1cnc(Br)c1C1=CN(c2ncnc3[nH]cnc23)CCS1,enzyme activity,inhibitor,radiometric,2 µM,inhibition,97.2%
COc1cccc2c(NCc3ccccc3)nc(-n3c(N)nc4ccccc43)nc12,target engagement in cells,inhibitor,chemoproteomics,20 mM,inhibition,-12.9%
Cn1c2c(c3ccc(Cl)c(Cl)c31)C(C#N)C1(CCCC1)NC2=O (stereo not drawn),thermal stability,,DSF,10 µM,ΔTm,1.7 °C
CC/C(=N\NC(=O)NCc1cccc(O)c1)c1ccc(O)c(C)c1O,enzyme activity,inhibitor,,0.1 µM,inhibition,1.6%
CC(C)(C)c1nc2c(s1)c1nc(N)ncc1c1ccc(NS(=O)(=O)c3c(F)cccc3F)c(F)c12,enzyme activity,inhibitor,radiometric,1 µM,remaining activity,90%
O=C1NC(=O)c2cc(Nc3ccc(F)cc3)c(Nc3ccc(F)cc3)cc21,cell-free assay,,,0.5 µM,remaining signal,88.1%
COc1cc(Cl)c(C(=O)N[C@@H](CN[C@H]2CC[C@@H](N)CC2)Cc2ccc(C#N)cc2)cc1-c1ccc(CN[C@H](C)c2ccc(C)cc2)o1,enzyme activity,inhibitor,,1 µM,remaining activity,92%
O=C(NCc1ncc(C(F)(F)F)cc1Cl)c1ccc2c(c1)C1(CCS(=O)(=O)CC1)[C@H](C1CC1)N2S(=O)(=O)c1ccc(F)cc1,cell-free assay,,competition with immobilised ligand,1 µM,remaining binding,100%
COc1cc(Nc2cnc(C#N)c(O[C@H](C)CN(C)C)n2)ncc1-c1cnn(C)c1,enzyme activity,inhibitor,radiometric,10 µM,remaining activity,50%
CS(=O)(=O)N1CCCC(NC(=O)[C@H](CCC2CCCCC2)NC(=O)c2ccc(CNC(=O)c3cnc4ccccn34)cc2)C1 (stereo partly drawn),cell-free assay,,competition with immobilised ligand,0.1 µM,remaining binding,98%
CN(C)C1CCN(CC#Cc2nn(C3CCCC3)c3nc(NCc4ccccc4)ncc23)C1 (stereo not drawn),enzyme activity,inhibitor,FRET,0.1 µM,inhibition,8%
CS(=O)(=O)Nc1cccc(-c2csc(NC(=O)CSc3nc4nccnc4c(=O)n3CCc3ccccc3)n2)c1,enzyme activity,inhibitor,,10 µM,inhibition,11%
Cn1cncc1C1=CN(c2ncnc3[nH]cnc23)CCS1,enzyme activity,inhibitor,radiometric,2 µM,inhibition,97.8%
